# Fewer inactive variants are shown than the library holds.
# B1: tRNA (parent)
# chain: GUUCCGUUGGCGUAAUGGUAACGCGUCUCCCUCCUAAGGAGAAGACUGCGGGUUCGAGUCCCGUACGGAACG
# Variants of: B1
# Assay: yeast fitness relative to wild type (ratio to wild type); higher = fitter; tRNA-Arg(CCU), competitive growth, 37 C, YPD
# Method in brief: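 For this measurement, the tRNA-Arg(CCU) gene was varied by chemical synthesis at a 3% per-site mutation rate across 69 sites, and each variant was placed at the native genomic locus in Saccharomyces cerevisiae. The pooled strains went through a 24-hour competition in YPD at 37°C in six parallel replicates, with amplicons from start and end populations read by 100-nucleotide paired-end sequencing. Darwinian fitness relative to wild type followed from the change in each genotype's frequency. Genotypes needed ≥ 100 starting reads, and estimates < 0.5 were set to 0.5.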
row,Variant,yeast fitness
1,GUUCCGUUGGCGUAAUGGUAACGGGUCUCGCUCCUAAGGAGAAGACUGCGGGUUCGAGUCCCGUAUGGAACG [C24G C30G C66U],≤ 0.5
2,GUUCCGUUGGCGUAAUGGUAACGGGUCUCUGUCCUAAGGAGAAGACUGCAGGUUCGAGUCCCGUACGGAACG [C24G C30U C31G G50A],≤ 0.5
3,GUUCCGUUGGCGUAAUGGUAACGGGUCUCCGUCCUAAGGAGAAGACUGCGGGUUCGAGUCCCGUACGGAACG [C24G C31G],0.773
4,GUUCCGUUGGCGUAAUGGUAACGGGUCUCCGUCCUAAGGAGAAGACUGCAGGUUCGAGUCCCGUACGGAACG [C24G C31G G50A],0.522
5,GUUCCGUUGGCGUAAUGGUAACGGGUCUCCGUCCUAAGGAGAAGACUGCGGGUUCGAGUCCCGUACGCAACG [C24G C31G G68C],≤ 0.5
6,GUUCCGUUGGCGUAAUGGUAACGGGUCUCCUUCUUAAGGAGAAGACUGUGGGUUCGAGUCCCGUACGGCACG [C24G C31U C34U C49U A69C],≤ 0.5
7,GUUCCGUUGGCGUAAUGGUAACGGGUCUCCUUCCUAAGGAGAAGACUGCGGGUUCGAGUCACGUACGGAACG [C24G C31U C61A],≤ 0.5
8,GUUCCGUUGGCGUAAUGGUAACGGGUCUCCCUACUAAGGAGAAGACUGCGGGUUCGAGUCCCGUACGGACCG [C24G C33A A70C],≤ 0.5
9,GUUCCGUUGGCGUAAUGGUAACGGGUCUCCCUGCUCCGGAACAGACUGCGGGUUCGAGUCCCGUUCGGAACG [C24G C33G A36C A37C G41A A42C A65U],≤ 0.5
10,GUUCCGUUGGCGUAAUGGUAACGGGUCUCCCUGCUAAGGAGAAGACUGCUGGUUCGAGCCCCGUACGGAACG [C24G C33G G50U U59C],≤ 0.5
11,GUUCCGUUGGCGUAAUGGUAACGGGUCUCCCUCGUGAGGAGAAGACUGCGGGAUCGAGUCCCGUACGGAACG [C24G C34G A36G U53A],≤ 0.5
12,GUUCCGUUGGCGUAAUGGUAACGGGUCUCCCUCGUAAGGAGAUGACUGCGGGUUCGAGUCCCGUACGGAACG [C24G C34G A43U],≤ 0.5
13,GUUCCGUUGGCGUAAUGGUAACGGGUCUCCCUCGUAAGGAGAAGACUGCGGGUUCGAGUCCCGUACGGACCG [C24G C34G A70C],≤ 0.5
14,GUUCCGUUGGCGUAAUGGUAACGGGUCUCCCUCGUAAGGAGAAGACAGAGGGUUCGAGUCCCGUGCGGAACG [C24G C34G U47A C49A A65G],≤ 0.5
15,GUUCCGUUGGCGUAAUGGUAACGGGUCUCCCUCUUAAGGAGAAGCCUGCGGGUUCGAGUCCCGUACGGAACG [C24G C34U A45C],≤ 0.5
16,GUUCCGUUGGCGUAAUGGUAACGGGUCUCCCUCUAAAGGAGAAGACUGCGGGUUUGAGUCCCGUACGGAACG [C24G C34U U35A C55U],≤ 0.5
17,GUUCCGUUGGCGUAAUGGUAACGGGUCUCCCUCCUAAGGAGAAGACUGGCGGUUCGAGUCCCGUACGGAACG [C24G C49G G50C],≤ 0.5
18,GUUCCGUUGGCGUAAUGGUAACGGGUCUCCCUCCUAAGGAGAAGACUGGGGGUUCGAGUCCCGUACAGCACG [C24G C49G G67A A69C],0.521
19,GUUCCGUUGGCGUAAUGGUAACGGGUCUCCCUCCUAAGGAGAAGACUGGGGGUUCGAGUCCCGUACGUAACG [C24G C49G G68U],≤ 0.5

row,Variant,yeast fitness
1,GUUCCGUUGGCGUAAUGGUAACGGGUCUCCCUCCUAAGGAGAAGACUGUGGGUUGGAAUCCCGUACGGAACG [C24G C49U C55G G58A],0.764
2,GUUCCGUUGGCGUAAUGGUAACGGGUCUCCCUCCUAAGGAGAAGACUGCGGGUUGGAGUCCUGUACGGAACG [C24G C55G C62U],≤ 0.5
3,GUUCCGUUGGCGUAAUGGUAACGGGUCUCCCUCCUAAGGAGAAGACUGCGGGUUGGAGUCCCGUAUGGAACG [C24G C55G C66U],≤ 0.5
4,GUUCCGUUGGCGUAAUGGUAACGGGUCUCCCUCCUAAGGAGAAGACUGCGGGUUCGAGUACCGUACGGAACG [C24G C60A],0.576
5,GUUCCGUUGGCGUAAUGGUAACGGGUCUCCCUCCUAAGGAGAAGACUGCGGGUUCGAGUUCCAUACGGAACG [C24G C60U G63A],≤ 0.5
6,GUUCCGUUGGCGUAAUGGUAACGGGUCUCCCUCCUAAGGAGAAGACUGCGGGUUCGAGUCCUGUGCGGAACG [C24G C62U A65G],0.558
7,GUUCCGUUGGCGUAAUGGUAACGGGUCUCCCUCCUAAGGAGAAGACUGCGGGUUCGAGUCCCGUAGGCAACG [C24G C66G G68C],≤ 0.5
8,GUUCCGUUGGCGUAAUGGUAACGGGUCUCCCUCCUAAAGAGAACACUGCGGGUUCGAGUCCCGUACGGAACG [C24G G38A G44C],≤ 0.5
9,GUUCCGUUGGCGUAAUGGUAACGGGUCUCCCUCCUAACGAGAAGACUGCGGGUUCGAGUCCCGUACGGAACG [C24G G38C],0.566
10,GUUCCGUUGGCGUAAUGGUAACGGGUCUCCCUCCUAAGAAGAAGACUGCGGGUUCGAGUCCCGUACGGACCG [C24G G39A A70C],≤ 0.5
11,GUUCCGUUGGCGUAAUGGUAACGGGUCUCCCUCCUAAGGAAAAGACUGCGGGUUCGAGUCCCGUACGGAACG [C24G G41A],0.619
12,GUUCCGUUGGCGUAAUGGUAACGGGUCUCCCUCCUAAGGACAAGACUGCGGGUUCGAGUCCCGUACGCAACG [C24G G41C G68C],0.592
13,GUUCCGUUGGCGUAAUGGUAACGGGUCUCCCUCCUAAGGAGAAAAUUGCGGGCUCGAGUCCCGUACGGAACG [C24G G44A C46U U53C],≤ 0.5
14,GUUCCGUUGGCGUAAUGGUAACGGGUCUCCCUCCUAAGGAGAAAAUUGCGGGCUCGAGUCCUGUACGGAACG [C24G G44A C46U U53C C62U],≤ 0.5
15,GUUCCGUUGGCGUAAUGGUAACGGGUCUCCCUCCUAAGGAGAAGACUACGGGUUCGAGUCCCGUACGGAACG [C24G G48A],0.588
16,GUUCCGUUGGCGUAAUGGUAACGGGUCUCCCUCCUAAGGAGAAGACUGCAGGUUUGAGUCCCGUACGGCUCG [C24G G50A C55U A69C A70U],≤ 0.5
17,GUUCCGUUGGCGUAAUGGUAACGGGUCUCCCUCCUAAGGAGAAGACUGCCGGUUCGAGUCCCGUACGGAGCG [C24G G50C A70G],≤ 0.5
18,GUUCCGUUGGCGUAAUGGUAACGGGUCUCCCUCCUAAGGAGAAGACUGCGGGUUCGACUCCCGUACGAAACG [C24G G58C G68A],≤ 0.5
19,GUUCCGUUGGCGUAAUGGUAACGGGACUCCCUCCUAAGGACAAGACUGCGGGUUCGAGUCCCGUAUGGAACG [C24G U26A G41C C66U],0.608

# Source: the RNAGym collection of RNA variant scans (doi:10.1126/science.aae0568)
